Results on 16 molecules are retold here after ChEMBL document CHEMBL4304739, “Discovery of 3-(Indol-5-yl)-indazole Derivatives as Novel Myeloid Differentiation Protein 2/Toll-like Receptor 4 Antagonists for Treatment of Acute Lung Injury” (J Med Chem, 2019).

Data set [1] concerns Peritoneal macrophage. The data set is described as follows: Cytotoxicity against ICR mouse peritoneal macrophages assessed as reduction in cell viability at 10 uM measured after 24 hrs by MTT assay. Type of data set: cell-based. In short, it runs like this:
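Peritoneal macrophages from ICR mice, 2.0×10^4 cells/well in DMEM with 10% FBS. Cells exposed to compound for 24 h, then MTT (5 mg/ml in 0.9% NaCl) added for 4 h at 37 °C in 5% CO2. Absorbance read at 490 nm; final DMSO 0.1%.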
On the technique in general: Formazan colour is commonly taken as a measure of viable cells.

For data set [2], the target named is T1, Toll-like receptor 4/Ly96 (Mus musculus, UniProt Q9JHF9+Q9QUK6).
T1 sequence (Q9QUK6 whole entry): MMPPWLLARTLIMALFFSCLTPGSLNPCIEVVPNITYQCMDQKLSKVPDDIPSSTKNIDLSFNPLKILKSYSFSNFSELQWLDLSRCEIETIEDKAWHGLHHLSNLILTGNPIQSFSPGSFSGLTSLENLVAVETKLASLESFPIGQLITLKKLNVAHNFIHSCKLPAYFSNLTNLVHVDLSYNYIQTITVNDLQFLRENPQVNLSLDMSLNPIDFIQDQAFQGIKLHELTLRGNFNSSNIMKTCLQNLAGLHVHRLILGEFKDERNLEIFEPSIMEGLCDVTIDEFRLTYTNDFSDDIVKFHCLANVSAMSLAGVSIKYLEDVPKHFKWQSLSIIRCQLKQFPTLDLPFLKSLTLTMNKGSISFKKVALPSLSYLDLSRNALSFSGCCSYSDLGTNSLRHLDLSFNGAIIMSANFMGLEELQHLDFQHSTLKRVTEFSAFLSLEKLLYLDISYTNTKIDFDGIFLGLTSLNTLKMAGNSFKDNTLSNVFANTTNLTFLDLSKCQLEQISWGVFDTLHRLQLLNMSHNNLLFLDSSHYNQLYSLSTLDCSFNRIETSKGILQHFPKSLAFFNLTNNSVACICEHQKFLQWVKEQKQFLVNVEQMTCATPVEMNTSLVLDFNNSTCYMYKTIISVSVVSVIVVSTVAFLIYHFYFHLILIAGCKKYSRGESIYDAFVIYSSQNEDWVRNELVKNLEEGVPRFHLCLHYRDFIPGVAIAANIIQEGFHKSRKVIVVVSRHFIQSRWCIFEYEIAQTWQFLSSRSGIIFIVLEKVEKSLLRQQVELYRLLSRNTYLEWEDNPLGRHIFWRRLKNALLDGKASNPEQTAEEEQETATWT
T1 sequence (Q9JHF9 whole entry): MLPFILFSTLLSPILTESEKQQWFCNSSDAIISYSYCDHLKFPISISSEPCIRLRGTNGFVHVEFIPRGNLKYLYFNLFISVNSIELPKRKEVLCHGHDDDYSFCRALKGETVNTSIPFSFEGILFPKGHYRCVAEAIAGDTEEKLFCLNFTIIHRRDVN
The experiment in a line: Inhibition of MD2-TLR4 protein-protein interaction in ICR mouse peritoneal macrophages assessed as reduction in LPS-induced IL-6 production preincubated for 2 hrs followed by LPS-stimulation and measured after 22 hrs by ELISA. Background: An ELISA detects its analyte on a solid surface through an enzyme-linked reagent.

Data set [3] has as its target T1, Toll-like receptor 4/Ly96. The experiment in a line: Inhibition of MD2-TLR4 protein-protein interaction in ICR mouse peritoneal macrophages assessed as reduction in LPS-induced TNFalpha production preincubated for 2 hrs followed by LPS-stimulation and measured after 22 hrs by ELISA.
Data set [4] concerns Mus musculus. The data set is described as follows: Antiinflammatory activity in LPS-induced C57BL/6 mouse model of acute lung injury assessed as reduction in lung injury score at 10 mg/kg, iv pretreated for 15 mins followed by LPS stimulation and measured after 6 hrs. Type of data set: functional, organism-based. An outline of the steps:
(§1)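 Male C57BL/6 mice (18−22 g; n=8 per group). Compound in 0.1% CMC-Na given by tail vein injection 15 min before intraperitoneal LPS (20 mg/kg); controls received saline. Mice were sacrificed 6 h after LPS, and serum and lung tissue were collected.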

Data set [5] deals with Mus musculus. The experiment in a line: Antiinflammatory activity in LPS-induced C57BL/6 mouse model of acute lung injury assessed as reduction in F4/80 positive macrophage at 10 mg/kg, iv pretreated for 15 mins followed by LPS stimulation and measured after 6 hrs by ABC/hematoxylin staining-based immunohistochemistry analysis. Format: functional, organism-based. An outline of the steps: as §1

Structures are written as SMILES. pIC50: −log10 of the molar value. The source made the active and inactive calls. The rule behind the calls is not given here.

Take `O=C(Nc1ccc2[nH]nc(-c3ccc4c(ccn4CCO)c3)c2c1)c1ccc(Cl)cc1`: the Activity entry in data set [1] was “Non-Toxic”.

Take `Cc1cccc(C(=O)Nc2ccc3[nH]nc(-c4ccc5c(ccn5CCO)c4)c3c2)n1`: the Activity entry in data set [1] is on record as “Non-Toxic”. In the case of `O=C(Nc1ccc2[nH]nc(-c3ccc4c(ccn4CCO)c3)c2c1)c1ccccn1`, in data set [1], the Activity entry is given as “Non-Toxic”. Turning to `O=C(/C=C/c1ccccc1)Nc1ccc2[nH]nc(-c3ccc4c(ccn4CCO)c3)c2c1`, the Activity entry in data set [1] was “Non-Toxic”. For `O=[N+]([O-])c1ccc2[nH]nc(-c3ccc4c(ccn4CCO)c3)c2c1`, the Activity result in data set [1] is “Non-Toxic”. Moreover, the pIC50 is 6.08 in data set [2] and 5.16 in data set [3]. The matching figures for `O=C(CCCl)Nc1ccc2[nH]nc(-c3ccc4c(ccn4CCO)c3)c2c1`: “Non-Toxic”, 5.34 and 5.46. Turning to `Nc1ccc2[nH]nc(-c3ccc4c(ccn4CCO)c3)c2c1`, the Activity result in data set [1] is on record as “Non-Toxic”.

Turning to `Cc1cccc(C(=O)Nc2ccc3[nH]nc(-c4ccc5c(ccn5CCO)c4)c3c2)c1`, the Activity entry in data set [1] is recorded as “Non-Toxic”.

With `COc1cc(OC)cc(C(=O)Nc2ccc3[nH]nc(-c4ccc5c(ccn5CCO)c4)c3c2)c1`, the Activity entry in data set [1] is listed as “Non-Toxic”. In the case of `CCC(=O)Nc1ccc2[nH]nc(-c3ccc4c(ccn4CCO)c3)c2c1`, the Activity entry in data set [1] is “Non-Toxic”. As to `CCCn1c(-c2c[nH]c3ncccc23)nc2ccc(N3CCN(C)CC3)nc21`, the outcome in data set [4] and in data set [5] was Active. As to `CC(=O)Nc1ccc2[nH]nc(-c3ccc4c(ccn4CCO)c3)c2c1`, the Activity entry in data set [1] is on record as “Non-Toxic”. Consider `O=C(Nc1ccc2[nH]nc(-c3ccc4c(ccn4CCO)c3)c2c1)c1c(Cl)cccc1Cl`, for which the Activity result in data set [1] is “Non-Toxic”. The values for the pIC50 in data set [2] and in data set [3] were 6.14 and 5.20, respectively. As to `O=C(Nc1ccc2[nH]nc(-c3ccc4c(ccn4CCO)c3)c2c1)c1cccc(Cl)c1`, the Activity result in data set [1] is on record as “Non-Toxic”. Consider `O=C(Nc1ccc2[nH]nc(-c3ccc4c(ccn4CCO)c3)c2c1)c1ccc(F)cc1`, for which the Activity entry in data set [1] was “Non-Toxic”. On the same count and under the same terms, the entry for `O=C(Nc1ccc2c(c1)c(-c1ccc3[nH]ccc3c1)nn2Cc1ccccc1)c1c(Cl)cccc1Cl` is “Non-Toxic”.

The pIC50 is the negative decadic logarithm of the IC50, by convention in mol/L.
